# Laboratory results: ChEMBL document CHEMBL1156144, “Biaryl ethers as novel non-nucleoside reverse transcriptase inhibitors with improved potency against key mutant viruses” (J Med Chem, 2009)
# Assays:
# [1] = system: Human immunodeficiency virus; experiment: Antiviral activity against HIV with reverse transcriptase K103N/G190A double mutant assessed as inhibition of viral replication relative to wild type; format: functional
# [2] = system: Human immunodeficiency virus; experiment: Antiviral activity against HIV with reverse transcriptase K103N/Y181C/G190A mutant assessed as inhibition of viral replication; format: functional, organism-based; settings: Human immunodeficiency virus 1
# [3] = system: Human immunodeficiency virus; experiment: Antiviral activity against HIV with reverse transcriptase CNDO mutant assessed as inhibition of viral replication; format: functional, organism-based; settings: Human immunodeficiency virus 1
# [4] = system: Human immunodeficiency virus; experiment: Antiviral activity against HIV with reverse transcriptase K103N/Y181C double mutant assessed as inhibition of viral replication relative to wild type; format: functional
# [5] = system: Human immunodeficiency virus; experiment: Antiviral activity against HIV with reverse transcriptase K101E/G190A double mutant assessed as inhibition of viral replication relative to wild type; format: functional
# [6] = system: Human immunodeficiency virus; experiment: Antiviral activity against HIV with reverse transcriptase Y181C mutant assessed as inhibition of viral replication relative to wild type; format: functional
# [7] = system: Human immunodeficiency virus; experiment: Antiviral activity against HIV with reverse transcriptase Y188L mutant assessed as inhibition of viral replication; format: functional, organism-based; settings: Human immunodeficiency virus 1
# [8] = system: Human immunodeficiency virus; experiment: Antiviral activity against HIV with reverse transcriptase CNDO mutant assessed as inhibition of viral replication relative to wild type; format: functional
# [9] = system: Human immunodeficiency virus; experiment: Antiviral activity against HIV with reverse transcriptase K103N/Y181C double mutant infected in human MT2 cells assessed as inhibition of viral replication measuring p24 level after 3 days in presence of 10% fetal bovine serum; format: functional; settings: Human immunodeficiency virus 1, MT2, Serum, 72 h; read-out: CIC95
# In short: (§1)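 Multiple-cycle replication (Spread) assay in MT2 cells with H9IIIB-background mutant virus. Cells were infected overnight at moi ≈ 0.01 without compound, washed, then cultured 3 days across a range of compound concentrations in medium with 10% FBS. p24 was measured in supernatants. CIC95 is the lowest concentration inhibiting replication by ≥95%, reported as the geometric mean of ≥2 determinations.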
# [10] = system: Human immunodeficiency virus; experiment: Antiviral activity against HIV with reverse transcriptase G190A mutant assessed as inhibition of viral replication relative to wild type; format: functional
# [11] = system: Human immunodeficiency virus; experiment: Antiviral activity against HIV with reverse transcriptase Y181C mutant infected in human MT2 cells assessed as inhibition of viral replication measuring p24 level after 3 days in presence of 10% fetal bovine serum; format: functional; settings: Human immunodeficiency virus 1, MT2, Serum, 72 h; read-out: CIC95; in short: as §1
# [12] = system: Human immunodeficiency virus; experiment: Antiviral activity against wild type HIV H9-3B infected in human MT2 cells assessed as inhibition of viral replication measuring p24 level after 3 days in presence of 10% fetal bovine serum; format: functional; settings: Human immunodeficiency virus 1, MT2, Serum; read-out: CIC95
# In short: (§2)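 Multiple-cycle spread assay in MT2 cells with wild-type H9IIIB virus. Cells were infected overnight at moi ≈ 0.01 without compound, washed, then cultured 3 days across varying compound concentrations in RPMI 1640 with 10% FBS or 50% NHS. p24 was measured in supernatants. CIC95 is the lowest concentration inhibiting replication ≥95%, as the geometric mean of ≥2 determinations.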
# [13] = Inhibition of RNA-dependent DNA polymerase activity of wild type HIV reverse transcriptase assessed as BrdU incorporation by standard ECL assay; design: species or system Human immunodeficiency virus
# In short: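 Purified recombinant wild-type RT polymerase activity was measured using a 500-nt heteropolymeric RNA template and a biotinylated DNA primer. BrdU incorporation was detected with a ruthenylated anti-BrdU antibody by electrochemiluminescence. Ki is the geometric mean of at least two determinations, each within 25% of the mean.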
# [14] = system: Human immunodeficiency virus; experiment: Antiviral activity against HIV with reverse transcriptase L100I mutant assessed as inhibition of viral replication; format: functional, organism-based; settings: Human immunodeficiency virus 1
# [15] = system: Human immunodeficiency virus; experiment: Antiviral activity against HIV with reverse transcriptase K103N mutant infected in human MT2 cells assessed as inhibition of viral replication measuring p24 level after 3 days in presence of 10% fetal bovine serum; format: functional; settings: Human immunodeficiency virus 1, MT2, Serum, 72 h; read-out: CIC95; in short: as §1
# [16] = system: Human immunodeficiency virus; experiment: Antiviral activity against HIV with reverse transcriptase K103N mutant assessed as inhibition of viral replication; format: functional, organism-based; settings: Human immunodeficiency virus 1
# [17] = system: Human immunodeficiency virus; experiment: Antiviral activity against HIV with reverse transcriptase K101E/Y181C/G190A mutant assessed as inhibition of viral replication relative to wild type; format: functional
# [18] = system: Human immunodeficiency virus; experiment: Antiviral activity against HIV with reverse transcriptase K103N/G190A double mutant assessed as inhibition of viral replication; format: functional, organism-based; settings: Human immunodeficiency virus 1
# [19] = system: Human immunodeficiency virus; experiment: Antiviral activity against HIV with reverse transcriptase MDRC4 mutant assessed as inhibition of viral replication; format: functional, organism-based; settings: Human immunodeficiency virus 1
# [20] = system: Human immunodeficiency virus; experiment: Antiviral activity against HIV with reverse transcriptase K103N mutant assessed as inhibition of viral replication relative to wild type; format: functional
# [21] = system: Human immunodeficiency virus; experiment: Antiviral activity against HIV with reverse transcriptase K101E/G190A double mutant assessed as inhibition of viral replication; format: functional, organism-based; settings: Human immunodeficiency virus 1
# [22] = system: Human immunodeficiency virus; experiment: Antiviral activity against HIV with reverse transcriptase L100I/K103N double mutant assessed as inhibition of viral replication relative to wild type; format: functional
# [23] = system: Human immunodeficiency virus; experiment: Antiviral activity against HIV with reverse transcriptase Y181C/G190A double mutant assessed as inhibition of viral replication relative to wild type; format: functional
# [24] = system: Human immunodeficiency virus; experiment: Antiviral activity against HIV with reverse transcriptase V106A/G190A/F227L mutant assessed as inhibition of viral replication; format: functional, organism-based; settings: Human immunodeficiency virus 1
# [25] = system: Human immunodeficiency virus; experiment: Antiviral activity against HIV with reverse transcriptase V106A/G190A/F227L mutant assessed as inhibition of viral replication relative to wild type; format: functional
# [26] = system: Human immunodeficiency virus; experiment: Antiviral activity against HIV with reverse transcriptase G190S mutant assessed as inhibition of viral replication; format: functional, organism-based; settings: Human immunodeficiency virus 1
# [27] = system: Human immunodeficiency virus; experiment: Antiviral activity against HIV with reverse transcriptase MDRC4 mutant assessed as inhibition of viral replication relative to wild type; format: functional
# [28] = system: Human immunodeficiency virus; experiment: Antiviral activity against HIV with reverse transcriptase L100I/K103N double mutant assessed as inhibition of viral replication; format: functional, organism-based; settings: Human immunodeficiency virus 1
# [29] = system: Human immunodeficiency virus; experiment: Antiviral activity against HIV with reverse transcriptase K101E/Y181C/G190A mutant assessed as inhibition of viral replication; format: functional, organism-based; settings: Human immunodeficiency virus 1
# [30] = system: Human immunodeficiency virus; experiment: Antiviral activity against HIV with reverse transcriptase G190S mutant assessed as inhibition of viral replication relative to wild type; format: functional
# [31] = system: Human immunodeficiency virus; experiment: Antiviral activity against HIV with reverse transcriptase L100I mutant assessed as inhibition of viral replication relative to wild type; format: functional
# [32] = molecular target: Human immunodeficiency virus type 1 reverse transcriptase (Human immunodeficiency virus 1, UniProt Q72547, K103N); experiment: Inhibition of RNA-dependent DNA polymerase activity of recombinant HIV reverse transcriptase K103N mutant assessed as BrdU incorporation by standard ECL assay
# [33] = system: Human immunodeficiency virus; experiment: Antiviral activity against wild type HIV H9-3B infected in human MT2 cells assessed as inhibition of viral replication measuring p24 level after 3 days in presence of 50% normal human serum; format: functional; settings: Human immunodeficiency virus 1, H9-3B, 72 h, read-out: CIC95; in short: as §2
# [34] = system: Human immunodeficiency virus; experiment: Antiviral activity against HIV with reverse transcriptase K103N/P225H double mutant assessed as inhibition of viral replication relative to wild type; format: functional
# [35] = system: Human immunodeficiency virus; experiment: Antiviral activity against HIV with reverse transcriptase K103N/Y181C/G190A mutant assessed as inhibition of viral replication relative to wild type; format: functional
# [36] = system: Human immunodeficiency virus; experiment: Antiviral activity against HIV with reverse transcriptase Y181C/G190A double mutant assessed as inhibition of viral replication; format: functional, organism-based; settings: Human immunodeficiency virus 1
# [37] = system: Human immunodeficiency virus; experiment: Antiviral activity against HIV with reverse transcriptase K103N/Y181C double mutant assessed as inhibition of viral replication; format: functional, organism-based; settings: Human immunodeficiency virus 1
# [38] = system: Human immunodeficiency virus; experiment: Antiviral activity against HIV with reverse transcriptase Y181C mutant assessed as inhibition of viral replication; format: functional, organism-based; settings: Human immunodeficiency virus 1
# [39] = system: Human immunodeficiency virus; experiment: Antiviral activity against HIV with reverse transcriptase K103N/P225H double mutant assessed as inhibition of viral replication; format: functional, organism-based; settings: Human immunodeficiency virus 1
# [40] = system: Human immunodeficiency virus; experiment: Antiviral activity against HIV with reverse transcriptase Y188L mutant assessed as inhibition of viral replication relative to wild type; format: functional
# [41] = system: Human immunodeficiency virus; experiment: Antiviral activity against HIV with reverse transcriptase G190A mutant assessed as inhibition of viral replication; format: functional, organism-based; settings: Human immunodeficiency virus 1
smiles,measurement,setting,value
N#Cc1cc(Cl)cc(Oc2cc(OCc3n[nH]c4ncccc34)ccc2Cl)c1,fold change (FC),[1],2.18
same,IC50,[2],30.9 nM
same,IC50,[3],1.1 nM
same,fold change (FC),[4],21.45
same,fold change (FC),[5],1.91
same,fold change (FC),[6],2.82
same,IC50,[7],616 nM
same,fold change (FC),[8],1
same,IC95,[9],53 nM
same,fold change (FC),[10],1.64
same,IC95,[11],22 nM
same,IC95,[12],10 nM
same,Ki,[13],0.1 nM
same,IC50,[14],0.7 nM
same,IC95,[15],15 nM
same,IC50,[16],1.6 nM
same,fold change (FC),[17],10.55
same,IC50,[18],2.4 nM
same,IC50,[19],5.1 nM
same,fold change (FC),[20],1.45
same,IC50,[21],2.1 nM
same,fold change (FC),[22],15
same,fold change (FC),[23],4.18
same,IC50,[24],> 1000 nM
same,fold change (FC),[25],>909
same,IC50,[26],4.8 nM
same,fold change (FC),[27],4.64
same,IC50,[28],16.5 nM
same,IC50,[29],11.6 nM
same,fold change (FC),[30],4.36
same,fold change (FC),[31],0.64
same,Ki,[32],0.2 nM
same,IC95,[33],52 nM
same,fold change (FC),[34],3.27
same,fold change (FC),[35],28.09
same,IC50,[36],4.6 nM
same,IC50,[37],23.6 nM
same,IC50,[38],3.1 nM
same,IC50,[39],3.6 nM
same,fold change (FC),[40],560.18
same,IC50,[41],1.8 nM
